Test results reported in ChEMBL document CHEMBL4368943 (J Med Chem, 2019).
Active and inactive are the calls of the source. The calls are words filed in the database; no cut-off is given here.

How the values were obtained:
[1] = Binding affinity to His-TEV-tagged VHL (54 to 213 residues) (unknown origin)/Elongin B (1 to 118 residues)/Elongin C (1 to 96 residues) expressed in Escherichia coli BL21(DE3) by FP assay; set-up: species or system Homo sapiens
Method in brief: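 Competitive FP. Tracer is a fluorescent VHL ligand (Kd 2.3 nM). VHL–ElonginB/C complex and tracer each at 5 nM final, preincubated. Compound in DMSO (5 µL into 95 µL) for 60 min at room temperature with shaking. Ex 485/em 530 nm. IC50 by nonlinear regression; Ki from probe KD and protein/probe concentrations. Duplicate, three independent experiments.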

[2] = molecular target: T1, von Hippel-Lindau disease tumor suppressor/Estrogen receptor/Cullin-2 (Homo sapiens, UniProt P03372+P40337+Q13617); assay: Protac activity against VHL/cullin2/ERalpha in human MCF7 cells assessed as ERalpha degradation by measuring reduction in ER protein level pre-treated with raloxifene for 2 hrs followed by compound exposure at 30 nM for 4 hrs by Western blot analysis; type: cell-based
[3] = molecular target: T2, Protein cereblon/Estrogen receptor/Cullin-4A (Homo sapiens) (UniProt P03372+Q96SW2+Q13619); assay: Protac activity against cereblon/cullin 4A/ERalpha in human MCF7 cells assessed as ERalpha degradation by measuring ER protein/GADPH ratio at 1 nM after 4 hrs by Western blot analysis relative to control; type: cell-based
Method in brief: (§1)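 MCF-7 cells (DMEM, 10% FBS, passages 3−8) exposed 4 h. Lysed in RIPA with protease inhibitors; equal protein on 10% SDS-PAGE, PVDF, anti-ERα blot. Membranes stripped and reprobed for GAPDH. ERα/GAPDH ratio normalized to DMSO = 100; DC50 from densitometry of the dose series.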

[4] = molecular target: T2, Protein cereblon/Estrogen receptor/Cullin-4A (Homo sapiens); assay: Protac activity against cereblon/cullin 4A/ERalpha in human MCF7 cells assessed as ERalpha degradation by measuring ER protein/GADPH ratio at 10 nM after 4 hrs by Western blot analysis relative to control; type: cell-based; method in brief: as §1
[5] = molecular target: T2, Protein cereblon/Estrogen receptor/Cullin-4A (Homo sapiens); assay: Protac activity against cereblon/cullin 4A/ERalpha in human MCF7 cells assessed as ERalpha degradation by measuring ER protein/GADPH ratio at 100 nM after 4 hrs by Western blot analysis relative to control; type: cell-based; method in brief: as §1
[6] = molecular target: T2, Protein cereblon/Estrogen receptor/Cullin-4A (Homo sapiens); assay: Protac activity against cereblon/cullin 4A/ERalpha in human MCF7 cells assessed as ERalpha degradation by measuring ER protein/GADPH ratio at 1000 nM after 4 hrs by Western blot analysis relative to control; type: cell-based; method in brief: as §1
[7] = tested on: MCF7; assay: Inhibition of cell growth in human MCF7 cells after 4 days by wst-8-based colorimetric analysis; type: functional; settings: MCF7, 96 h
Method in brief: (§2)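 Cells seeded at 1500/well overnight, then exposed to graded compound doses for 4 days. Growth read by colorimetric WST-8 assay. GI50 from fitted curves. MCF-7 cells were kept in DMEM, 10% FBS, passages 3−8; human mammary epithelial cells were run the same way.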

[8] = tested on: MCF7; assay: Inhibition of cell growth in human MCF7 cells after 4 days by wst-8-based colorimetric analysis relative to control; type: functional; method in brief: as §2
[9] = tested on: MCF7; assay: Antiproliferative activity against human MCF7 cells at 10 to 300 nM after 5 days by crystal violet staining based assay; type: functional, cell-based
Method in brief: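 MCF-7 cells in DMEM with 10% FBS and penicillin/streptomycin, passages 3−8, exposed to compounds at 10, 100 and 300 nM for 5 days, then fixed and stained with crystal violet.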

[10] = molecular target: T1, von Hippel-Lindau disease tumor suppressor/Estrogen receptor/Cullin-2; assay: Protac activity against VHL/cullin2/ERalpha in human MCF7 cells assessed as ERalpha degradation by measuring ER protein/GADPH ratio at 1 nM after 4 hrs by Western blot analysis relative to control; type: cell-based; method in brief: as §1
[11] = molecular target: T1, von Hippel-Lindau disease tumor suppressor/Estrogen receptor/Cullin-2; assay: Protac activity against VHL/cullin2/ERalpha in human MCF7 cells assessed as ERalpha degradation by measuring ER protein/GADPH ratio at 10 nM after 4 hrs by Western blot analysis relative to control; type: cell-based; method in brief: as §1
[12] = molecular target: T1, von Hippel-Lindau disease tumor suppressor/Estrogen receptor/Cullin-2; assay: Protac activity against VHL/cullin2/ERalpha in human MCF7 cells assessed as ERalpha degradation by measuring ER protein/GADPH ratio at 100 nM after 4 hrs by Western blot analysis relative to control; type: cell-based; method in brief: as §1
[13] = molecular target: T1, von Hippel-Lindau disease tumor suppressor/Estrogen receptor/Cullin-2; assay: Protac activity against VHL/cullin2/ERalpha in human MCF7 cells assessed as ERalpha degradation by measuring ER protein/GADPH ratio at 1000 nM after 4 hrs by Western blot analysis relative to control; type: cell-based; method in brief: as §1

T1 sequence (P03372 whole entry, looked up): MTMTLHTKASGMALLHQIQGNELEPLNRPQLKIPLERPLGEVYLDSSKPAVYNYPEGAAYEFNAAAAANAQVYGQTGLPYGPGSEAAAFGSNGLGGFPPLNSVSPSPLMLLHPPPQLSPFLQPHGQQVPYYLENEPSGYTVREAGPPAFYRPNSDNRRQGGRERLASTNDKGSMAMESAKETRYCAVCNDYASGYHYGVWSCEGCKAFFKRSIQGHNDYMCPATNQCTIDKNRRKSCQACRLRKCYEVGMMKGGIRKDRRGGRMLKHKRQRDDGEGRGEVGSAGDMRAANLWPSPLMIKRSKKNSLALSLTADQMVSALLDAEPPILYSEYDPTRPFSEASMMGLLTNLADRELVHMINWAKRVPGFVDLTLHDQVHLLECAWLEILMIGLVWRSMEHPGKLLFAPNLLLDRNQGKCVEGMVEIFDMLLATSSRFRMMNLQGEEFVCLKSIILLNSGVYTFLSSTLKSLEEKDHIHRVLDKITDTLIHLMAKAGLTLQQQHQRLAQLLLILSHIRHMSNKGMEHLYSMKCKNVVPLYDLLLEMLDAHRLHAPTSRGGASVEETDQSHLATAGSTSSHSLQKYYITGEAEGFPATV
T1 sequence (P40337 whole entry, looked up): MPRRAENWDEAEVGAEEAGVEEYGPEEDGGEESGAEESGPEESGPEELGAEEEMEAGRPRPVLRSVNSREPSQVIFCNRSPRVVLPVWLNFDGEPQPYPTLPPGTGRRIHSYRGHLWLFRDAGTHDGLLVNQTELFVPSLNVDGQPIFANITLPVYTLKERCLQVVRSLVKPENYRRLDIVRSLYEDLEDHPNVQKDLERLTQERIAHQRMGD
T1 sequence (Q13617 whole entry, looked up): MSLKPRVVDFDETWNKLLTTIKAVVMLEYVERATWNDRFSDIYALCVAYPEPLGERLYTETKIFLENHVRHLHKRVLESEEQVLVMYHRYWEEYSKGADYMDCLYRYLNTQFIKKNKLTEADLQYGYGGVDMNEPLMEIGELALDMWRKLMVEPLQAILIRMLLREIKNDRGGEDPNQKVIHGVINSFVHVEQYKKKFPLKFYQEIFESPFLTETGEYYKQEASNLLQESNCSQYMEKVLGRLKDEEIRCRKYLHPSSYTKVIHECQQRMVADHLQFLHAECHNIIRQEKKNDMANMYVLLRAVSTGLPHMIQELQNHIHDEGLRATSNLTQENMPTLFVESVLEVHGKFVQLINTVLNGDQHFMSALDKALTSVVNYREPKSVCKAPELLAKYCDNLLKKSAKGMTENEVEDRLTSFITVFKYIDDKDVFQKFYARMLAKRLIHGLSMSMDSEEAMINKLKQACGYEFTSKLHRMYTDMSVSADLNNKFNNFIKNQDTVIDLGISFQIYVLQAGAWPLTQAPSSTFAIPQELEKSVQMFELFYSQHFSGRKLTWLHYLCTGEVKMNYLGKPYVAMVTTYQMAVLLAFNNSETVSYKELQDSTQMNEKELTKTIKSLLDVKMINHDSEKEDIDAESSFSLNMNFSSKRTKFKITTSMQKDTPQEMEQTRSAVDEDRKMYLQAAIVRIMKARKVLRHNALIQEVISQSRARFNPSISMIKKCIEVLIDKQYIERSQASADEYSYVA
T2 sequence (P03372 whole entry, looked up): as the sequence (P03372 whole entry, looked up) above
T2 sequence (Q13619 whole entry, looked up): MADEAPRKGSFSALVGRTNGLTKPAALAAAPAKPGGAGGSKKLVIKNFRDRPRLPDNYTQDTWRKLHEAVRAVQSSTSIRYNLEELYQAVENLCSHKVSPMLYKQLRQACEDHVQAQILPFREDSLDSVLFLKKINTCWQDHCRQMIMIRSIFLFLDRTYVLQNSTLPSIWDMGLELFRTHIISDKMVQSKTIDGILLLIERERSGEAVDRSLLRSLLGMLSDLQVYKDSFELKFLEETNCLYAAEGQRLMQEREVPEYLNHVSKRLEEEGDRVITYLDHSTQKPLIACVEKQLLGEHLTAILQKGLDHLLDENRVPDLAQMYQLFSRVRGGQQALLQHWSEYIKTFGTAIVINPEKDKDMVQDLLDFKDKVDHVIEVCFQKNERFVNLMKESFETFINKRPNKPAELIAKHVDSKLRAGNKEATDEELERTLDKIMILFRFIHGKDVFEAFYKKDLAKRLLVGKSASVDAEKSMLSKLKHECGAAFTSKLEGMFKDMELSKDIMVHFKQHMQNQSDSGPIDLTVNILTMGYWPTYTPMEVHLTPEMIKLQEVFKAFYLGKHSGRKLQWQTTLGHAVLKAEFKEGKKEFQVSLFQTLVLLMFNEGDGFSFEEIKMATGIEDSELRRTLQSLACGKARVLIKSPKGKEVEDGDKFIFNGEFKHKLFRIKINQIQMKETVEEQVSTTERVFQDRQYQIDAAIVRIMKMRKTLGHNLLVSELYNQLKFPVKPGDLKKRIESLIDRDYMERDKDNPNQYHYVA
T2 sequence (Q96SW2 whole entry, looked up): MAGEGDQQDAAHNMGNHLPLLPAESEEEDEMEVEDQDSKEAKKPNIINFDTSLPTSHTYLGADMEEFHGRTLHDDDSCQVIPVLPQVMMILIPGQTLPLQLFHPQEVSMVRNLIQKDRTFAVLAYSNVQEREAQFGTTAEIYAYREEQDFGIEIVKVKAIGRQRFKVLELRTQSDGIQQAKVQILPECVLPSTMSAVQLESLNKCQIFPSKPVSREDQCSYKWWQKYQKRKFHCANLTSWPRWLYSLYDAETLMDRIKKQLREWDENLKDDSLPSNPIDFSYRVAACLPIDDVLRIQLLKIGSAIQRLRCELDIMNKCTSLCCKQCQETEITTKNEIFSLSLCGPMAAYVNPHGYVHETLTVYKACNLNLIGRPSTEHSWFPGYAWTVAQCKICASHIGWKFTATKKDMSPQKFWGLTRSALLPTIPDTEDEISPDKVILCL

Structure (SMILES) | IC50 [1] [nM] | Ratio [10] | Ratio [11] | Ratio [12] | also measured
C#Cc1ccc([C@H](C)NC(=O)[C@@H]2C[C@@H](O)CN2C(=O)[C@@H](NC(C)=O)C(C)(C)C)cc1 | 879 | – | – | – | –
CC(C)C[C@H](NC(=O)[C@H](CCc1ccccc1)NC(=O)CN1CCOCC1)C(=O)N[C@@H](Cc1ccccc1)C(=O)N[C@@H](CC(C)C)C(=O)[C@@]1(C)CO1 | – | – | – | – | Activity [2]: inactive
CC(=O)N[C@H](C(=O)N1C[C@H](O)C[C@H]1C(=O)N[C@@H](C)c1ccc(C(C)(C)C)cc1)C(C)(C)C | 58900 | – | – | – | –
CCN(CCOCCOCCOCC#Cc1cccc2c1CN(C1CCC(=O)NC1=O)C2=O)CCOc1ccc(C(=O)c2c(-c3ccc(O)cc3)sc3cc(O)ccc23)cc1 (configuration not stated) | – | – | – | – | Ratio [3]: 124; Ratio [4]: 149; Ratio [5]: 146; Ratio [6]: 165
CC(=O)N[C@H](C(=O)N1C[C@H](O)C[C@H]1C(=O)N[C@@H](C)c1ccc(C(C)C)cc1)C(C)(C)C | 41000 | – | – | – | –
CC(=O)N[C@H](C(=O)N1C[C@H](O)C[C@H]1C(=O)N[C@@H](C)c1ccc(-c2scnc2C)cc1)C(C)(C)C | 196 | – | – | – | –
CC(=O)N[C@H](C(=O)N1C[C@H](O)C[C@H]1C(=O)N[C@@H](C)c1ccc(Cl)cc1)C(C)(C)C | 7870 | – | – | – | –
O=C(c1ccc(OCCN2CCCCC2)cc1)c1c(-c2ccc(O)cc2)sc2cc(O)ccc12 [RALOXIFENE] | – | – | – | – | GI50 [7]: 0.079 nM; Imax [8]: 34%; Activity [9]: Active
CCN(CCCCCCCC(=O)N[C@H](C(=O)N1C[C@H](O)C[C@H]1C(=O)N[C@@H](C)c1ccc(-c2scnc2C)cc1)C(C)(C)C)CCOc1ccc(C(=O)c2c(-c3ccc(O)cc3)sc3cc(O)ccc23)cc1 | – | 21 | 0.4 | 0.3 | Ratio [13]: 64
CCNCCc1ccc(CN(CC)c2cc(OC)ccc2[C@@H]2CCc3cc(O)ccc3C2)cc1 [ELACESTRANT] | – | 89 | 171 | 159 | GI50 [7]: 0.028 nM; Imax [8]: 25.7%
Cc1ncsc1-c1ccc([C@H](C)NC(=O)[C@@H]2C[C@@H](O)CN2C(=O)[C@@H](NC(=O)CCCCCCCN(CCOc2ccc(C(=O)c3c(-c4ccc(O)cc4)sc4cc(O)ccc34)cc2)C2CCC2)C(C)(C)C)cc1 | – | 15 | 4 | 0.1 | –
CCN(CCCCCC(=O)N[C@H](C(=O)N1C[C@H](O)C[C@H]1C(=O)N[C@@H](C)c1ccc(-c2scnc2C)cc1)C(C)(C)C)CCOc1ccc(C(=O)c2c(-c3ccc(O)cc3)sc3cc(O)ccc23)cc1 | – | 26 | 66 | 12 | –
CCN(CCCC#Cc1cnn(CCC(=O)N[C@H](C(=O)N2C[C@H](O)C[C@H]2C(=O)N[C@@H](C)c2ccc(-c3scnc3C)cc2)C(C)(C)C)c1)CCOc1ccc(C(=O)c2c(-c3ccc(O)cc3)sc3cc(O)ccc23)cc1 | – | 70 | 0.5 | 0.4 | –
CCN(CCOCCOCCOCCC(=O)N[C@H](C(=O)N1C[C@H](O)C[C@H]1C(=O)N[C@@H](C)c1ccc(-c2scnc2C)cc1)C(C)(C)C)CCOc1ccc(C(=O)c2c(-c3ccc(O)cc3)sc3cc(O)ccc23)cc1 | – | 101 | 0.6 | 0.4 | Ratio [13]: 67
CCN(CCCCCCCCCC(=O)N[C@H](C(=O)N1C[C@H](O)C[C@H]1C(=O)N[C@@H](C)c1ccc(-c2scnc2C)cc1)C(C)(C)C)CCOc1ccc(C(=O)c2c(-c3ccc(O)cc3)sc3cc(O)ccc23)cc1 | – | 25 | 0.4 | 0.3 | –
CC(=O)N[C@H](C(=O)N1C[C@H](O)C[C@H]1C(=O)N[C@@H](C)c1ccc(C2CC2)cc1)C(C)(C)C | 6110 | – | – | – | –
C[C@]12CC[C@@H]3c4ccc(O)cc4C[C@@H](CCCCCCCCC[S+]([O-])CCCC(F)(F)C(F)(F)F)[C@H]3[C@@H]1CC[C@@H]2O (some centres not stated) [FULVESTRANT] | – | – | – | – | GI50 [7]: 0.17 nM; Imax [8]: 43.8%; Activity [9]: Active
CCN(CCCCCCC#Cc1cccc2c1CN(C1CCC(=O)NC1=O)C2=O)CCOc1ccc(C(=O)c2c(-c3ccc(O)cc3)sc3cc(O)ccc23)cc1 (configuration not stated) | – | – | – | – | Ratio [3]: 143; Ratio [4]: 135; Ratio [5]: 160; Ratio [6]: 174
CCC(=C(c1ccccc1)c1ccc(OCCN(CC)CCCCCCCC(=O)N[C@H](C(=O)N2C[C@H](O)C[C@H]2C(=O)N[C@@H](C)c2ccc(-c3scnc3C)cc2)C(C)(C)C)cc1)c1ccccc1 | – | 103 | 97 | 2.4 | –
CCN(CCCCCCCC(=O)N[C@H](C(=O)N1C[C@H](O)C[C@H]1C(=O)N[C@@H](C)c1ccc(C(C)C)cc1)C(C)(C)C)CCOc1ccc(C(=O)c2c(-c3ccc(O)cc3)sc3cc(O)ccc23)cc1 | – | 138 | 109 | 78 | –
